The subject of data set [1] is RAW264.7. In words: Cytotoxicity against LPS-stimulated mouse RAW264.7 cells assessed as cell viability upto 50 ug/mL for 4 hrs by MTT assay in presence of 0.01 to 1 ug/mL LPS measured after 24 hrs. Format: cell-based. The gist of the method:
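Viability of RAW 264.7 cells measured by MTT colorimetric assay after 24 h incubation with compounds. Compounds were tested up to 50 μg/mL alongside LPS at 0.01, 0.1 or 1 μg/mL, and at 100 μg/mL with 10 μg/mL LPS.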

The test system of data set [2] is RAW264.7. In words: Antiinflammatory activity against LPS-stimulated mouse RAW264.7 cells assessed as inhibition of IL-10 production at 0.5 to 50 ug/ml pretreated for 4 hrs followed by challenge with 1 ug/mL LPS for 48 hrs by ELISA relative to control. In kind it is functional, cell-based. (ELISA stands for enzyme-linked immunosorbent assay.)
The subject of data set [3] is RAW264.7. The data set is described as follows: Antiinflammatory activity against LPS-stimulated mouse RAW264.7 cells assessed as inhibition of IL-6 production at 0.5 to 50 ug/ml pretreated for 4 hrs followed by challenge with 1 ug/mL LPS for 48 hrs by ELISA relative to control. Format: functional, cell-based.
In data set [4] the test system is RAW264.7. The data set is described as follows: Antiinflammatory activity against LPS-stimulated mouse RAW264.7 cells assessed as inhibition of IL1-beta production at 0.5 to 50 ug/ml pretreated for 4 hrs followed by challenge with 1 ug/mL LPS for 48 hrs by ELISA relative to control. Format: functional, cell-based.
In data set [5] the test system is RAW264.7. The data set is described as follows: Antiinflammatory activity against LPS-stimulated mouse RAW264.7 cells assessed as inhibition of TNFalpha production at 0.5 to 50 ug/ml pretreated for 4 hrs followed by challenge with 1 ug/mL LPS for 48 hrs by ELISA relative to control. In kind it is functional, cell-based.
The test system of data set [6] is HEK293. In words: Antiinflammatory activity against LPS-stimulated NF-kappaB activated human HEK293 cells at 200 ug/ml pretreated for 4 hrs followed by challenge with LPS for 48 hrs by luciferase assay. Format: functional, cell-based. A digest of the protocol:
(§1)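 NF-κB reporter 293 cells grown in DMEM with 10% FBS, penicillin 100 U/mL and streptomycin 100 μg/mL. Compounds tested at 12.5, 25, 50, 100 and 200 μg/mL, added 4 h before stimulation with 1 μg/mL LPS for 48 h. Cells then washed twice in PBS (pH 7.4) and lysed in passive lysis buffer, and luciferase activity read.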

The subject of data set [7] is HEK293. The data set is described as follows: Antiinflammatory activity against LPS-stimulated NF-kappaB activated human HEK293 cells at 100 ug/ml pretreated for 4 hrs followed by challenge with LPS for 48 hrs by luciferase assay. Format: functional, cell-based. A digest of the protocol:
as §1

Data set [8] has as its system HEK293. In words: Antiinflammatory activity against LPS-stimulated NF-kappaB activated human HEK293 cells at 50 ug/ml pretreated for 4 hrs followed by challenge with LPS for 48 hrs by luciferase assay. Format: functional, cell-based. The gist of the method:
as §1

For data set [9], the system named is HEK293. The data set is described as follows: Antiinflammatory activity against LPS-stimulated NF-kappaB activated human HEK293 cells at 25 ug/ml pretreated for 4 hrs followed by challenge with LPS for 48 hrs by luciferase assay. In kind it is functional, cell-based. The gist of the method: as §1
The subject of data set [10] is HEK293. The data set is described as follows: Antiinflammatory activity against LPS-stimulated NF-kappaB activated human HEK293 cells at 12.5 ug/ml pretreated for 4 hrs followed by challenge with LPS for 48 hrs by luciferase assay. Format: functional, cell-based. A digest of the protocol:
as §1

In data set [11] the test system is RAW264.7. The data set is described as follows: Cytotoxicity against LPS-stimulated mouse RAW264.7 cells assessed as decrease in cell viability upto 100 ug/mL for 4 hrs by MTT assay in presence of 10 ug/mL LPS measured after 24 hrs. For orientation: Tetrazolium dyes change colour on reduction, which living cells bring about.
For data set [12], the system named is RAW264.7. The data set is described as follows: Antiinflammatory activity against LPS-stimulated mouse RAW264.7 cells assessed as inhibition of nitric oxide production at 0.5 to 50 ug/ml pretreated for 4 hrs followed by challenge with 1 ug/mL LPS for 24 hrs by Griess reaction method relative to control. (The Griess reaction detects nitrite, a stable product of nitric oxide.)

The structures appear in SMILES notation. The source made the active and inactive calls. The calls are words filed in the database; no cut-off is given here.

With `CC1(C)CC[C@]2(C(=O)O)CC[C@]3(C)C(=C2C1)CC[C@@H]1[C@@]2(C)C[C@@H](O)[C@H](O)C(C)(C)[C@@H]2CC[C@]13C`, the Activity result in the data set on RAW264.7 [1] is reported as “Non-toxic”; with RAW264.7 [11], “Toxic”. Also, the inhibition result in the data set with RAW264.7 [2], in the data set on RAW264.7 [3], in the data set with RAW264.7 [4], with RAW264.7 [5] and with RAW264.7 [12] was “Active” throughout. The result in the data set with HEK293 [6], with HEK293 [7], in the data set on HEK293 [8], in the data set with HEK293 [9] and in the data set on HEK293 [10] was Active.
In the case of `C[C@@H]1CC[C@]2(C(=O)O)CC[C@]3(C)C(=CC[C@@H]4[C@@]5(C)C[C@@H](O)[C@H](O)[C@@](C)(CO)[C@@H]5CC[C@]43C)[C@@H]2[C@]1(C)O`, the Activity entry is “Non-toxic” with RAW264.7 [1] and “Toxic” in the data set on RAW264.7 [11]. Besides, the inhibition result in the data set with RAW264.7 [2], with RAW264.7 [3], in the data set with RAW264.7 [4], in the data set on RAW264.7 [5] and with RAW264.7 [12] was “Active” each time. The result in the data set on HEK293 [6], with HEK293 [7], with HEK293 [8], in the data set on HEK293 [9] and in the data set with HEK293 [10] was Active.
`C[C@]12CCC(=O)C=C1CC[C@@H]1[C@@H]2[C@@H](O)C[C@@]2(C)[C@H]1CC[C@]2(O)C(=O)CO`: the inhibition result in the data set on RAW264.7 [2], in the data set with RAW264.7 [3], in the data set on RAW264.7 [4], in the data set with RAW264.7 [5] and with RAW264.7 [12] was “Active” in each case.
On to `CC(=O)[C@H](C)CCC1=CC2=CC[C@@H]3[C@@]4(C)C[C@@H](O)[C@H](O)[C@@](C)(CO)[C@@H]4CC[C@@]3(C)[C@]2(C)CC1`, for which the Activity result in the data set with RAW264.7 [1] is recorded as “Non-toxic”; in the data set with RAW264.7 [11] it was “Toxic”. Further, the inhibition entry with RAW264.7 [2], in the data set with RAW264.7 [3], with RAW264.7 [4], with RAW264.7 [5] and with RAW264.7 [12] was “Active” throughout. Besides, the result in the data set with HEK293 [6], in the data set on HEK293 [7], in the data set with HEK293 [8], in the data set with HEK293 [9] and in the data set with HEK293 [10] was Active.
With `CC1(C)CC[C@]2(C(=O)O)CC[C@]3(C)C(=CC[C@@H]4[C@@]5(C)C[C@@H](O)[C@@H](O)[C@@](C)(CO)[C@@H]5CC[C@]43C)[C@@H]2C1`, the figures for the Activity result with RAW264.7 [1] and in the data set with RAW264.7 [11] were “Non-toxic” and “Toxic”, respectively. The inhibition result in the data set on RAW264.7 [2], in the data set with RAW264.7 [3], in the data set on RAW264.7 [4], in the data set with RAW264.7 [5] and with RAW264.7 [12] was “Active” in each case. The outcome in the data set with HEK293 [6], in the data set on HEK293 [7], in the data set with HEK293 [8], in the data set on HEK293 [9] and in the data set on HEK293 [10] was Active.

Source of the values: ChEMBL document CHEMBL1773051, “Anti-inflammatory triterpenes from the leaves of Rosa laevigata” (J Nat Prod, 2011).
